According to ChEMBL document CHEMBL5303300, “EUbOPEN Chemogenomics Library - Multiplex” (2023):
Values joined by “and” are separate entries in the source; they are usually repeats but may differ in a detail not shown here. Equal values may be shown once.

Test system: HEK-293T
Assay: Multiplex assay against HEK293T
Format: toxicity, cell-based
Settings: human, number of replicates 2
How it was run: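 Four dyes were applied at seeding to live cells: Hoechst33342, BioTracker Green Microtubule Cytoskeleton Dye, MitoTracker Red and Annexin V Alexa Fluor 680. Imaging after compound addition used a CQ1 microscope at 37°C and 5% CO2. CellPathfinder machine-learning gating then sorted cells into Hoechst high-intensity objects or normal cells, normal cells into healthy, pyknosed or fragmented nuclei, and pyknosed cells into mitotic or apoptotic, with tubulin, mitochondrial-mass and membrane-permeability phenotypes given as per cents of healthy-nucleus cells.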

[1] = 12 h, 1 µM, compound concentration 1 uM
[2] = 12 h, 10 µM, compound concentration 10 uM
[3] = 24 h, 1 µM, compound concentration 1 uM
[4] = 24 h, 10 µM, compound concentration 10 uM
[5] = 48 h, 1 µM, compound concentration 1 uM
[6] = 48 h, 10 µM, compound concentration 10 uM

COc1cc(OC)cc(C(=O)NNC(=O)Nc2cccc3ccccc23)c1
Population Apoptotic (%) [1]: 42% and 53% | Population Fragmented Nuclei (%) [1]: 2% and 1% | Population Healthy Nuclei (%) [1]: 86% and 85% | Population Hoechst High Intensity Objects (%) [1]: 4% | Population Membrane Permeable-Phenotype (%) [1]: 1% and 2% | Population Mitochondria Different-Phenotype (%) [1]: 14% and 16% | Population Mitotic Cells (%) [1]: 57% and 46% | Population Normal (%) [1]: 95% | Population Pyknosed Nuclei (%) [1]: 10% and 13% | Population Tubulin-Different-Phenotype (%) [1]: 43% and 47% | Total Cell Count [1]: 709 and 572 | Population Apoptotic (%) [2]: 42% and 34% | Population Fragmented Nuclei (%) [2]: 3% | Population Healthy Nuclei (%) [2]: 84% and 83% | Population Hoechst High Intensity Objects (%) [2]: 6% and 4% | Population Membrane Permeable-Phenotype (%) [2]: 5% and 4% | Population Mitochondria Different-Phenotype (%) [2]: 15% and 12% | Population Mitotic Cells (%) [2]: 57% and 65% | Population Normal (%) [2]: 93% and 95% | Population Pyknosed Nuclei (%) [2]: 12% and 13% | Population Tubulin-Different-Phenotype (%) [2]: 60% and 46% | Total Cell Count [2]: 571 and 696 | Population Apoptotic (%) [3]: 25% and 34% | Population Fragmented Nuclei (%) [3]: 3% | Population Healthy Nuclei (%) [3]: 90% and 89% | Population Hoechst High Intensity Objects (%) [3]: 8% and 6% | Population Membrane Permeable-Phenotype (%) [3]: 2% | Population Mitochondria Different-Phenotype (%) [3]: 4% | Population Mitotic Cells (%) [3]: 74% and 65% | Population Normal (%) [3]: 91% and 93% | Population Pyknosed Nuclei (%) [3]: 5% and 6% | Population Tubulin-Different-Phenotype (%) [3]: 28% and 29% | Total Cell Count [3]: 1130 and 899 | Population Apoptotic (%) [4]: 36% and 29% | Population Fragmented Nuclei (%) [4]: 4% and 6% | Population Healthy Nuclei (%) [4]: 84% and 86% | Population Hoechst High Intensity Objects (%) [4]: 6% and 4% | Population Membrane Permeable-Phenotype (%) [4]: 4% and 3% | Population Mitochondria Different-Phenotype (%) [4]: 9% and 4% | Population Mitotic Cells (%) [4]: 63% and 70% | Population Normal (%) [4]: 93% and 95% | Population Pyknosed Nuclei (%) [4]: 11% and 6% | Population Tubulin-Different-Phenotype (%) [4]: 50% and 27% | Total Cell Count [4]: 700 and 1003 | Population Apoptotic (%) [5]: 8% and 15% | Population Fragmented Nuclei (%) [5]: 12% and 9% | Population Healthy Nuclei (%) [5]: 84% and 87% | Population Hoechst High Intensity Objects (%) [5]: 9% | Population Membrane Permeable-Phenotype (%) [5]: 4% | Population Mitochondria Different-Phenotype (%) [5]: 0% | Population Mitotic Cells (%) [5]: 91% and 84% | Population Normal (%) [5]: 91% and 90% | Population Pyknosed Nuclei (%) [5]: 3% and 2% | Population Tubulin-Different-Phenotype (%) [5]: 11% and 16% | Total Cell Count [5]: 2889 and 1933 | Population Apoptotic (%) [6]: 8% and 17% | Population Fragmented Nuclei (%) [6]: 10% and 12% | Population Healthy Nuclei (%) [6]: 82% and 84% | Population Hoechst High Intensity Objects (%) [6]: 6% and 8% | Population Membrane Permeable-Phenotype (%) [6]: 4% and 5% | Population Mitochondria Different-Phenotype (%) [6]: 3% and 0% | Population Mitotic Cells (%) [6]: 91% and 82% | Population Normal (%) [6]: 93% and 91% | Population Pyknosed Nuclei (%) [6]: 6% and 3% | Population Tubulin-Different-Phenotype (%) [6]: 30% and 17% | Total Cell Count [6]: 1120 and 2017

Cn1cc(-n2cnc3c(NCc4nc5cc(Cl)c(Cl)cc5[nH]4)nc(N4CCOCC4)nc32)cn1
Population Apoptotic (%) [1]: 69% and 59% | Population Fragmented Nuclei (%) [1]: 3% and 5% | Population Healthy Nuclei (%) [1]: 76% and 75% | Population Hoechst High Intensity Objects (%) [1]: 16% and 17% | Population Membrane Permeable-Phenotype (%) [1]: 3% and 1% | Population Mitochondria Different-Phenotype (%) [1]: 65% and 66% | Population Mitotic Cells (%) [1]: 30% and 40% | Population Normal (%) [1]: 83% and 82% | Population Pyknosed Nuclei (%) [1]: 20% and 19% | Population Tubulin-Different-Phenotype (%) [1]: 83% and 84% | Total Cell Count [1]: 293 and 335 | Population Apoptotic (%) [2]: 71% and 65% | Population Fragmented Nuclei (%) [2]: 4% and 2% | Population Healthy Nuclei (%) [2]: 78% and 76% | Population Hoechst High Intensity Objects (%) [2]: 18% and 12% | Population Membrane Permeable-Phenotype (%) [2]: 1% and 2% | Population Mitochondria Different-Phenotype (%) [2]: 77% and 73% | Population Mitotic Cells (%) [2]: 28% and 34% | Population Normal (%) [2]: 81% and 87% | Population Pyknosed Nuclei (%) [2]: 16% and 20% | Population Tubulin-Different-Phenotype (%) [2]: 95% and 96% | Total Cell Count [2]: 262 and 266 | Population Apoptotic (%) [3]: 72% and 66% | Population Fragmented Nuclei (%) [3]: 2% and 4% | Population Healthy Nuclei (%) [3]: 72% and 74% | Population Hoechst High Intensity Objects (%) [3]: 25% and 27% | Population Membrane Permeable-Phenotype (%) [3]: 3% and 0% | Population Mitochondria Different-Phenotype (%) [3]: 75% and 82% | Population Mitotic Cells (%) [3]: 27% and 33% | Population Normal (%) [3]: 74% and 72% | Population Pyknosed Nuclei (%) [3]: 25% and 20% | Population Tubulin-Different-Phenotype (%) [3]: 78% and 89% | Total Cell Count [3]: 256 and 257 | Population Apoptotic (%) [4]: 69% and 85% | Population Fragmented Nuclei (%) [4]: 2% and 5% | Population Healthy Nuclei (%) [4]: 81% and 80% | Population Hoechst High Intensity Objects (%) [4]: 21% and 11% | Population Membrane Permeable-Phenotype (%) [4]: 2% and 0% | Population Mitochondria Different-Phenotype (%) [4]: 87% and 88% | Population Mitotic Cells (%) [4]: 30% and 14% | Population Normal (%) [4]: 78% and 88% | Population Pyknosed Nuclei (%) [4]: 15% and 13% | Population Tubulin-Different-Phenotype (%) [4]: 92% and 95% | Total Cell Count [4]: 217 | Population Apoptotic (%) [5]: 69% and 62% | Population Fragmented Nuclei (%) [5]: 7% and 6% | Population Healthy Nuclei (%) [5]: 69% and 74% | Population Hoechst High Intensity Objects (%) [5]: 20% and 29% | Population Membrane Permeable-Phenotype (%) [5]: 5% and 1% | Population Mitochondria Different-Phenotype (%) [5]: 66% and 78% | Population Mitotic Cells (%) [5]: 30% and 37% | Population Normal (%) [5]: 79% and 70% | Population Pyknosed Nuclei (%) [5]: 22% and 19% | Population Tubulin-Different-Phenotype (%) [5]: 75% and 87% | Total Cell Count [5]: 308 and 317 | Population Apoptotic (%) [6]: 70% and 84% | Population Fragmented Nuclei (%) [6]: 5% | Population Healthy Nuclei (%) [6]: 78% and 70% | Population Hoechst High Intensity Objects (%) [6]: 17% and 11% | Population Membrane Permeable-Phenotype (%) [6]: 1% and 2% | Population Mitochondria Different-Phenotype (%) [6]: 89% and 87% | Population Mitotic Cells (%) [6]: 29% and 16% | Population Normal (%) [6]: 82% and 88% | Population Pyknosed Nuclei (%) [6]: 16% and 23% | Population Tubulin-Different-Phenotype (%) [6]: 94% and 93% | Total Cell Count [6]: 275 and 237

Cc1cc(NC(=O)c2cccc(NC(=O)/C=C/CN(C)C)c2)ccc1Nc1nccc(-c2cccnc2)n1
Population Apoptotic (%) [1]: 41% and 60% | Population Fragmented Nuclei (%) [1]: 3% | Population Healthy Nuclei (%) [1]: 87% | Population Hoechst High Intensity Objects (%) [1]: 11% and 10% | Population Membrane Permeable-Phenotype (%) [1]: 4% and 2% | Population Mitochondria Different-Phenotype (%) [1]: 40% and 30% | Population Mitotic Cells (%) [1]: 58% and 40% | Population Normal (%) [1]: 88% and 89% | Population Pyknosed Nuclei (%) [1]: 9% | Population Tubulin-Different-Phenotype (%) [1]: 93% and 92% | Total Cell Count [1]: 450 and 477 | Population Apoptotic (%) [2]: 63% and 71% | Population Fragmented Nuclei (%) [2]: 1% and 3% | Population Healthy Nuclei (%) [2]: 85% and 87% | Population Hoechst High Intensity Objects (%) [2]: 8% and 11% | Population Membrane Permeable-Phenotype (%) [2]: 2% and 1% | Population Mitochondria Different-Phenotype (%) [2]: 35% and 50% | Population Mitotic Cells (%) [2]: 36% and 28% | Population Normal (%) [2]: 91% and 88% | Population Pyknosed Nuclei (%) [2]: 12% and 9% | Population Tubulin-Different-Phenotype (%) [2]: 95% and 97% | Total Cell Count [2]: 393 and 436 | Population Apoptotic (%) [3]: 62% and 53% | Population Fragmented Nuclei (%) [3]: 5% | Population Healthy Nuclei (%) [3]: 82% and 81% | Population Hoechst High Intensity Objects (%) [3]: 11% and 10% | Population Membrane Permeable-Phenotype (%) [3]: 2% | Population Mitochondria Different-Phenotype (%) [3]: 36% and 28% | Population Mitotic Cells (%) [3]: 37% and 46% | Population Normal (%) [3]: 88% and 89% | Population Pyknosed Nuclei (%) [3]: 12% | Population Tubulin-Different-Phenotype (%) [3]: 92% and 90% | Total Cell Count [3]: 510 and 551 | Population Apoptotic (%) [4]: 76% and 74% | Population Fragmented Nuclei (%) [4]: 2% and 5% | Population Healthy Nuclei (%) [4]: 87% and 77% | Population Hoechst High Intensity Objects (%) [4]: 19% and 14% | Population Membrane Permeable-Phenotype (%) [4]: 0% and 1% | Population Mitochondria Different-Phenotype (%) [4]: 79% and 60% | Population Mitotic Cells (%) [4]: 23% and 25% | Population Normal (%) [4]: 80% and 85% | Population Pyknosed Nuclei (%) [4]: 10% and 17% | Population Tubulin-Different-Phenotype (%) [4]: 99% and 96% | Total Cell Count [4]: 367 and 377 | Population Apoptotic (%) [5]: 66% and 70% | Population Fragmented Nuclei (%) [5]: 10% and 12% | Population Healthy Nuclei (%) [5]: 77% and 76% | Population Hoechst High Intensity Objects (%) [5]: 11% and 12% | Population Membrane Permeable-Phenotype (%) [5]: 5% and 7% | Population Mitochondria Different-Phenotype (%) [5]: 10% and 11% | Population Mitotic Cells (%) [5]: 33% and 29% | Population Normal (%) [5]: 88% and 87% | Population Pyknosed Nuclei (%) [5]: 11% | Population Tubulin-Different-Phenotype (%) [5]: 83% and 80% | Total Cell Count [5]: 671 and 800 | Population Apoptotic (%) [6]: 74% and 73% | Population Fragmented Nuclei (%) [6]: 6% | Population Healthy Nuclei (%) [6]: 43% and 40% | Population Hoechst High Intensity Objects (%) [6]: 27% and 19% | Population Membrane Permeable-Phenotype (%) [6]: 12% and 9% | Population Mitochondria Different-Phenotype (%) [6]: 61% | Population Mitotic Cells (%) [6]: 25% and 26% | Population Normal (%) [6]: 72% and 80% | Population Pyknosed Nuclei (%) [6]: 50% and 52% | Population Tubulin-Different-Phenotype (%) [6]: 74% and 70% | Total Cell Count [6]: 368 and 375
